Measurements: ChEMBL document CHEMBL1275442, “Pharmacokinetics and tissue distribution of anidulafungin in rats” (Antimicrob Agents Chemother, 2008)
Values after ≈ are worked out from the molar mass of the structure shown. Blank lines part the entries; values can stand above or below the compound they belong to. *1 amine or outer side, *2 acyl side, *3 side chain or, on linkers, in order; H or OH if unused. Where a SMILES comes first, the peptide text is derived from it. Bridges are numbered along the chain shown (N, C = ends). [ ]: non-standard residue; d: D form. The star is where a group is joined. hTyr(3S-OH,4S-OH,3'-OSO3H) = N[C@H](C(=O)O)[C@H](O)[C@@H](O)c1ccc(O)c(OS(=O)(=O)O)c1; pTerphenylCO(4''-OnC5H11) = CCCCCOc1ccc(-c2ccc(-c3ccc(C(=O)*)cc3)cc2)cc1; Orn(4R-OH,5R-OH) = O=C([C@H](C[C@@H](O)[C@@H](O)N[*:3])N[*:1])[*:2]; hTyr(3S-OH,4S-OH) = N[C@H](C(=O)O)[C@H](O)[C@@H](O)c1ccc(O)cc1; Pro(3S-OH,4S-Me) = C[C@H]1CN[C@H](C(=O)O)[C@H]1O; X1 = CCCCCOc1ccc(-c2cc(-c3ccc(C(=O)*)cc3)no2)cc1; Gln(3R-OH) = NC(=O)C[C@@H](O)[C@H](N)C(=O)O; Hyp = O=C(O)[C@@H]1C[C@@H](O)CN1

Legend:
[1] = Ratio of AUC (0 to infinity) in F344 rat liver to AUC (0 to infinity) in F344 rat plasma at 5 mg/kg, iv administered as single bolus dose; format: ADME, organism-based; set-up: dose 5 mg/kg, route intravenous; conditions: liver and plasma
Method in brief: (§1)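 Male F344 rats, 10–11 weeks old, 223.6–243.8 g, given a single IV dose of [¹⁴C]-labelled drug over about 5 min. Tissue and plasma sampled predose and at 0.083–72 h, n = 3 per time point. Parent drug measured by HPLC-UV; tissue LLOQ 220 ng/g, plasma LLOQ 20 ng/ml. AUC0-∞ by noncompartmental analysis of the composite mean profile; ratio is tissue AUC over plasma AUC.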

[2] = Ratio of AUC (0 to infinity) in F344 rat lung to AUC (0 to infinity) in F344 rat plasma at 5 mg/kg, iv administered as single bolus dose; format: ADME, organism-based; set-up: dose 5 mg/kg, route intravenous; conditions: lung and plasma; method in brief: as §1
[3] = Ratio of AUC (0 to infinity) in F344 rat kidney to AUC (0 to infinity) in F344 rat plasma at 5 mg/kg, iv administered as single bolus dose; format: ADME, organism-based; set-up: dose 5 mg/kg, route intravenous; conditions: kidney and plasma; method in brief: as §1
Aspergillus flavus = experiment: Antifungal activity against Aspergillus flavus; format: functional
Aspergillus fumigatus = experiment: Antifungal activity against Aspergillus fumigatus; format: functional
Candida = experiment: Antifungal activity against Candida sp.; format: functional
[4] = Total body clearance in F344 rat at 5 mg/kg, iv administered as single bolus dose; format: ADME, organism-based; set-up: dose 5 mg/kg, route intravenous; conditions: in vivo
Method in brief: (§2)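 F344 males, 10 to 11 weeks old and 223.6 to 243.8 g, got a single 5 mg/kg iv dose of [14C]anidulafungin over about 5 min. Plasma and tissues were collected predose and at 0.083 to 72 h, n = 3 per time point. Parent drug was quantified by HPLC-UV, with LLOQ/ULOQ of 20/5,120 ng/ml in plasma and 220/56,320 ng/g in tissue. Noncompartmental parameters came from a composite mean concentration-time profile.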

[5] = Volume of distribution in F344 rat at 5 mg/kg, iv administered as single bolus dose; format: ADME, organism-based; set-up: dose 5 mg/kg, route intravenous; conditions: in vivo; method in brief: as §2
[6] = Ratio of AUC in rat liver to AUC in rat plasma at 1 mg/kg, iv; format: ADME, organism-based; set-up: dose 1 mg/kg, route intravenous; conditions: liver and plasma, read-out: Ratio AUC
[7] = Ratio of AUC in rat lung to AUC in rat plasma at 1 mg/kg, iv; format: ADME, organism-based; set-up: dose 1 mg/kg, route intravenous; conditions: lung and plasma, read-out: Ratio AUC
[8] = Ratio of AUC in rat kidney to AUC in rat plasma at 1 mg/kg, iv; format: ADME, organism-based; set-up: dose 1 mg/kg, route intravenous; conditions: kidney and plasma, read-out: Ratio AUC

Kp [1]: 12.4
Kp [2]: 10.4
Kp [3]: 10.7
SMILES: CC[C@H](C)C[C@H](C)CCCCCCCCC(=O)N[C@H]1C[C@@H](O)[C@@H](NCCN)NC(=O)[C@@H]2[C@@H](O)CCN2C(=O)[C@H]([C@H](O)CCN)NC(=O)[C@H]([C@H](O)[C@@H](O)c2ccc(O)cc2)NC(=O)[C@@H]2C[C@@H](O)CN2C(=O)[C@H]([C@@H](C)O)NC1=O [CASPOFUNGIN]

SMILES: CCCCCOc1ccc(-c2ccc(-c3ccc(C(=O)N[C@H]4C[C@@H](O)[C@@H](O)NC(=O)[C@@H]5[C@@H](O)[C@@H](C)CN5C(=O)[C@H]([C@@H](C)O)NC(=O)[C@H]([C@H](O)[C@@H](O)c5ccc(O)cc5)NC(=O)[C@@H]5C[C@@H](O)CN5C(=O)[C@H]([C@@H](C)O)NC4=O)cc3)cc2)cc1 [ANIDULAFUNGIN] ({pTerphenylCO(4''-OnC5H11)}-[Orn(4R-OH,5R-OH)]T[Hyp][hTyr(3S-OH,4S-OH)]T[Pro(3S-OH,4S-Me)]; lactam 1-C)
MIC90 (Aspergillus flavus): 0.08 mg/L (≈ 0.0702 µM)
MIC90 (Aspergillus fumigatus): 0.03 mg/L (≈ 0.0263 µM)
MIC90 (Candida): 0.06 mg/L (≈ 0.0526 µM)
clearance [4]: 0.084 L/h/kg
Vd [5]: 2.2 L/kg

SMILES: CCCCCOc1ccc(-c2cc(-c3ccc(C(=O)N[C@H]4C[C@@H](O)[C@@H](O)NC(=O)[C@@H]5[C@@H](O)[C@@H](C)CN5C(=O)[C@H]([C@H](O)CC(N)=O)NC(=O)[C@H]([C@H](O)[C@@H](O)c5ccc(O)c(OS(=O)(=O)O)c5)NC(=O)[C@@H]5C[C@@H](O)CN5C(=O)[C@H]([C@@H](C)O)NC4=O)cc3)no2)cc1 [MICAFUNGIN] (X1-[Orn(4R-OH,5R-OH)]T[Hyp][hTyr(3S-OH,4S-OH,3'-OSO3H)][Gln(3R-OH)][Pro(3S-OH,4S-Me)]; lactam 1-C)
Kp [6]: 7.8
Kp [7]: 3.6
Kp [8]: 3.2
